Among the data in ChEMBL document CHEMBL3232834, “Synthesis of novel building blocks of benzosuberone bearing coumarin moieties and their evaluation as potential anticancer agents” (Eur J Med Chem, 2014) are IC50 values, retold here.

What is called IC50 is the midpoint of a concentration-inhibition curve.

For one experiment, the system named is HEK293. Kind of experiment: In vitro cytotoxicity against HEK293 cells assessed as growth inhibition by MTT assay. It counts as cell-based. The settings on record: Homo sapiens. Put shortly: (§1)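 Human tumour lines A549 (alveolar adenocarcinoma), HeLa (cervical), MDA-MB-231 and MCF7 (breast adenocarcinoma), plus normal embryonic kidney HEK293, all ATCC-sourced, grown in 96-well plates. Growth inhibition read as cell-mediated reduction of tetrazolium salt (MTT) to formazan, with doxorubicin as standard. IC50 (µM) calculated from absorbance dose-response curves.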

The subject of a further experiment is MDA-MB-231. Kind of experiment: In vitro cytotoxicity against human MDA-MB-231 cells assessed as growth inhibition by MTT assay. It is filed as functional, cell-based. Put shortly: as §1
(In general: Formazan colour is commonly taken as a measure of viable cells.)

A further experiment has as its system HeLa. As to the kind of experiment: In vitro cytotoxicity against human HeLa cells assessed as growth inhibition by MTT assay. It counts as functional, cell-based. Put shortly: as §1
In a further experiment the test system is MCF7. Kind of experiment: In vitro cytotoxicity against human MCF7 cells assessed as growth inhibition by MTT assay. It counts as functional, cell-based. A digest of the protocol: as §1
In the next experiment the test system is A549. As to the kind of experiment: In vitro cytotoxicity against human A549 cells assessed as growth inhibition by MTT assay. It counts as functional, cell-based. Put shortly:
as §1

Molecules are shown by their SMILES.

As to `O=c1oc2ccccc2c2c1CCCc1ccccc1-2`, the IC50 is above 200 µM in the experiment with HEK293; 16.8 µM in the experiment on MDA-MB-231; 14.1 µM in the experiment with HeLa; 9.63 µM in the experiment with MCF7; 3.35 µM in the experiment on A549.
Taken in the same sequence, the figures for `Cc1cc2c(cc1C)-c1c(c(=O)oc3ccc(Cl)cc13)CCC2` were above 200 µM, 13.3 µM, 12.7 µM, 15.8 µM and 10.8 µM.
On to `COc1cc2c(cc1OC)-c1c(c(=O)oc3ccccc13)CCC2`, for which the half-maximal inhibitory concentration (IC50) with HEK293 is above 200 µM; with MDA-MB-231, 4.87 µM; in the experiment on HeLa, 6.72 µM; in the experiment on MCF7 it was above 200 µM; in the experiment on A549 it was above 200 µM.
Take `COc1cccc2c1C(=O)c1c(O)c3c(c(O)c1C2=O)C[C@@](O)(C(=O)CO)C[C@@H]3O[C@H]1C[C@H](N)[C@H](O)[C@H](C)O1` [DOXORUBICIN]: in the experiment with HEK293, the IC50 was above 200 µM.
